According to ChEMBL document CHEMBL1139291, “Syntheses and opioid receptor binding properties of carboxamido-substituted opioids” (Bioorg Med Chem Lett, 2009):

How the values were obtained:
Mu-type opioid receptor [1] = biological target: Mu-type opioid receptor (Cavia porcellus, UniProt P97266); test: Displacement of [3H]DAMGO form mu opioid receptor in guinea pig brain
[2] = Displacement of [3H]Naltrindole form delta opioid receptor in guinea pig brain; parameters: species or system Cavia porcellus
Summary of the method: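 Guinea pig brain membrane protein incubated with 12 concentrations of compound and 0.2 nM [3H]naltrindole in 50 mM Tris–HCl, pH 7.5, with 10 mM MgCl2 and 0.5 mM PMSF, for 3 h at 25 °C. Samples filtered onto polyethyleneimine-soaked glass fiber filters, washed, and counted by scintillation. IC50 came from log-probit fit, and Ki = IC50/(1 + [radioligand]/Kd).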

[3] = biological target: Kappa-type opioid receptor (Cavia porcellus, UniProt P41144); test: Displacement of [3H]U69593 form kappa opioid receptor in guinea pig brain
Sequence of Kappa-type opioid receptor (Cavia porcellus, UniProt P41144) (P41144 whole entry): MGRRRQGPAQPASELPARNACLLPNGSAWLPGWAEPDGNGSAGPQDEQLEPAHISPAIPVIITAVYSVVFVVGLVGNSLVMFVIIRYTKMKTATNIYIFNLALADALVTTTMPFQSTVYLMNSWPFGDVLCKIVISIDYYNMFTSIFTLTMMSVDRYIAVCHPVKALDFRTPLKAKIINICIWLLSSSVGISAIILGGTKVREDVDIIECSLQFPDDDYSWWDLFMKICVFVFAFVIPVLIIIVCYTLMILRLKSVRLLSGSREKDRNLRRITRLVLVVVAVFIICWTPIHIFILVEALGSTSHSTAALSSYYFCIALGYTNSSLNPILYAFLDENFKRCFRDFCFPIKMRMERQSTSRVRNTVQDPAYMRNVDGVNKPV

[4] = biological target: T1, Kappa-type opioid receptor (Homo sapiens, UniProt P41145); test: Activity at human cloned kappa opioid receptor expressed in CHO cells by [35S]GTPgammaS binding assay; assay type: functional, cell-based
T1 sequence (P41145 whole entry): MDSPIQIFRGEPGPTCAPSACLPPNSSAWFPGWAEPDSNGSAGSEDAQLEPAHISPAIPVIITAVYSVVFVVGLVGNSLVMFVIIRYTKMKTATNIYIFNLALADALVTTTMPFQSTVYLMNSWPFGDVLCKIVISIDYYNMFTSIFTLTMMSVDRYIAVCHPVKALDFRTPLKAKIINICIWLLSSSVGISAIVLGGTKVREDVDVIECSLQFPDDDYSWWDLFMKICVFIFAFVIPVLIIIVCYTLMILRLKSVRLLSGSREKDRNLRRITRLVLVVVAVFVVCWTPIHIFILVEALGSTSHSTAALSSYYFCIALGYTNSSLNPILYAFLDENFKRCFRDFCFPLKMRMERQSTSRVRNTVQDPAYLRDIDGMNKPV

Mu-type opioid receptor [5] = biological target: T2, Mu-type opioid receptor (Homo sapiens, UniProt P35372); test: Displacement of [3H]DAMGO form human mu opioid receptor expressed in CHO cells; assay type: cell-based
T2 sequence (P35372 whole entry): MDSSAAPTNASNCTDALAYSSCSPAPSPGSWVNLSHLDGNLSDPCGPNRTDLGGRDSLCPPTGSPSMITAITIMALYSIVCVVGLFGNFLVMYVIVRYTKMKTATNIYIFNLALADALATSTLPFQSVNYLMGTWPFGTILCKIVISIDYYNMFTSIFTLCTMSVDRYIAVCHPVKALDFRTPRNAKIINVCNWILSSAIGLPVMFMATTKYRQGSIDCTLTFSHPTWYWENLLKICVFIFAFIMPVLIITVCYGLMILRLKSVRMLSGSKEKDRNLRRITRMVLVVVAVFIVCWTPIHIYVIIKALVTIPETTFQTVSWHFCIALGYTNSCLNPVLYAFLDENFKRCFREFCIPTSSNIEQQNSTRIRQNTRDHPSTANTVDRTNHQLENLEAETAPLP

[6] = biological target: Delta-type opioid receptor (Homo sapiens, UniProt P41143); test: Displacement of [3H]Naltrindole form human delta opioid receptor expressed in CHO cells; assay type: cell-based
Sequence of Delta-type opioid receptor (P41143 whole entry): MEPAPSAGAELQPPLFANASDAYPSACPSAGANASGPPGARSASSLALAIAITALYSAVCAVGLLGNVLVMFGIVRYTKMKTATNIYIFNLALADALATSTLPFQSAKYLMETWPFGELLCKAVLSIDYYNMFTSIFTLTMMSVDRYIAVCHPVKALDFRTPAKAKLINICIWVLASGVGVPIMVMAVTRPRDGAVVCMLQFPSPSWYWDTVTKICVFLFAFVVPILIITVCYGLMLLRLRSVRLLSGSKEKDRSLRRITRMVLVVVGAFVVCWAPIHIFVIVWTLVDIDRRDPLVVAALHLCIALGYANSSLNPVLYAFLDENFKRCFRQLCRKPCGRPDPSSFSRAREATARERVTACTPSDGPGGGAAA
Summary of the method: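 Membranes from CHO cells stably expressing the human receptor incubated with 12 concentrations of compound and 0.2 nM [3H]naltrindole in 50 mM Tris–HCl, pH 7.5, with 10 mM MgCl2 and 0.5 mM PMSF, for 3 h at 25 °C. Filters were soaked in 0.1% PEI before filtration and scintillation counting. IC50 came from log-probit fit, and Ki = IC50/(1 + [radioligand]/Kd).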

[7] = biological target: T1, Kappa-type opioid receptor; test: Displacement of [3H]U69593 form human kappa opioid receptor expressed in CHO cells; assay type: cell-based
CHO [8] = test: Ratio of Ki for human mu opioid receptor to Ki for human kappa opioid receptor expressed in CHO cells; assay type: cell-based
CHO [9] = test: Ratio of Ki for human delta opioid receptor to Ki for human kappa opioid receptor expressed in CHO cells; assay type: cell-based
Mu-type opioid receptor [10] = biological target: T2, Mu-type opioid receptor; test: Activity at human cloned mu opioid receptor expressed in CHO cells by [35S]GTPgammaS binding assay; assay type: functional, cell-based
Cavia porcellus = species: Cavia porcellus; test: Ratio of Ki for delta opioid receptor to Ki for kappa opioid receptor in guinea pig brain
[11] = biological target: T1, Kappa-type opioid receptor; test: Activity at human cloned kappa opioid receptor expressed in CHO cells assessed as inhibition of U50488-induced [35S]GTPgammaS binding; assay type: functional, cell-based
Mu-type opioid receptor [12] = biological target: T2, Mu-type opioid receptor; test: Activity at human cloned mu opioid receptor expressed in CHO cells assessed as inhibition of DAMGO-induced [35S]GTPgammaS binding; assay type: functional, cell-based

Sequence of Mu-type opioid receptor (Cavia porcellus, UniProt P97266) (P97266 whole entry): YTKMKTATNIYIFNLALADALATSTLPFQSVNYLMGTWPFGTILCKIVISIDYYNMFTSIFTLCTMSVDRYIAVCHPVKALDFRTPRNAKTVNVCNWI

Compound	Ki [2] [nM]	EC50 [4] [nM]	Ki (Mu-type opioid receptor [5]) [nM]	Ki [6] [nM]	Ki [7] [nM]	Ratio Ki (CHO [8])	Ratio Ki (CHO [9])	other results
C[C@@H]1[C@@H]2Cc3ccc(C(N)=O)cc3[C@@]1(C)CCN2C[C@@H]1CCCO1	2	30	–	–	–	–	–	Ki (Mu-type opioid receptor [1]): 0.052 nM; Ki [3]: 0.089 nM
C[C@H]1C2Cc3ccc(O)cc3[C@@]1(C)CCN2CCc1ccccc1	–	8.1	0.2	5	2	0.1	2.5	EC50 (Mu-type opioid receptor [10]): 27 nM
C[C@@H]1[C@@H]2Cc3ccc(C(N)=O)cc3[C@@]1(C)CCN2C[C@H]1CCCO1	34	170	–	–	–	–	–	Ki (Mu-type opioid receptor [1]): 2.9 nM; Ki [3]: 2.8 nM
C[C@@H]1[C@@H]2Cc3ccc(O)cc3[C@@]1(C)CCN2C[C@H]1CCCO1	67	41	–	–	–	–	–	Ki (Mu-type opioid receptor [1]): 4 nM; Ki [3]: 1.5 nM; Ratio Ki (Cavia porcellus): 45
CC1C2Cc3ccc(C(N)=O)cc3C1(C)CCN2CCc1ccccc1 (stereo not drawn)	–	4.4	0.015	1.2	0.55	0.03	2	EC50 (Mu-type opioid receptor [10]): 5.3 nM; IC50 [11]: 640 nM
CC1C2Cc3ccc(C(N)=O)cc3C1(C)CCN2C (stereo not drawn)	–	–	1.6	320	19	0.08	17	EC50 (Mu-type opioid receptor [10]): 24 nM; IC50 (Mu-type opioid receptor [12]): 25 nM
NC(=O)c1ccc2c3c1O[C@H]1C(=O)CC[C@@]4(O)[C@@H](C2)N(CC2CC2)CC[C@]314	–	–	–	–	0.36	0.065	50	–
CCC12CCN(CC3CC3)C(C(=O)c3ccc(O)cc31)C2C (stereo not drawn)	3.4	–	–	–	–	–	–	Ki (Mu-type opioid receptor [1]): 0.78 nM
C=C1CC[C@@]2(O)[C@H]3Cc4ccc(C(N)=O)c5c4[C@@]2(CCN3CC2CC2)[C@H]1O5	–	–	2.6	67	2.1	1	32	–
CC(C)=CCN1CC[C@@]2(C)c3cc(C(N)=O)ccc3C[C@@H]1[C@@H]2C (relative stereo)	–	–	–	220	5.6	–	–	–
CC(C)=CCN1CC[C@@]2(C)c3cc(O)ccc3C[C@@H]1[C@@H]2C (relative stereo)	–	–	–	180	3	–	–	–
C=CCN1CC[C@]23c4c5ccc(O)c4O[C@H]2[C@@H](O)C=C[C@H]3[C@H]1C5 [NALORPHINE]	–	–	0.19	120	0.38	0.5	320	–
NC(=O)c1ccc2c3c1O[C@H]1[C@@H](O)CC[C@@]4(O)[C@@H](C2)N(CC2CC2)CC[C@]314	–	–	7.1	> 10000	100	0.07	–	–
CN(C)C[C@H]1CCCC[C@]1(O)c1cccc(C(N)=O)c1 (relative stereo)	–	–	9.5	2400	350	0.03	7	–
NC(=O)c1ccc2c3c1O[C@H]1C4NC5C(C[C@@]6(O)[C@H]7Cc8ccc(C(N)=O)c9c8[C@@]6(CCN7CC6CC6)[C@H]5O9)C4C[C@@]4(O)[C@@H](C2)N(CC2CC2)CC[C@]314 (stereo partly drawn)	–	–	400	1000	21	19	50	–
CCC12CCN(CC3CC3)C(C(=O)c3ccc(C(N)=O)cc31)C2C (stereo not drawn)	9.8	–	–	–	–	–	–	Ki (Mu-type opioid receptor [1]): 1.2 nM; Ratio Ki (Cavia porcellus): 14
NC(=O)c1ccc2c(c1)[C@@]13CCCC[C@@]1(O)[C@@H](C2)N(CC1CCC1)CC3	–	3.8	0.15	14	0.39	0.38	40	IC50 (Mu-type opioid receptor [12]): 30 nM
C[C@H]1[C@H]2C(=O)c3ccc(O)cc3[C@]1(C)CCN2CC1CC1 [KETAZOCINE]	20	3.3	–	–	–	–	–	Ki [3]: 1 nM; EC50 (Mu-type opioid receptor [10]): 21 nM; IC50 (Mu-type opioid receptor [12]): 130 nM
NC(=O)c1ccc2c3c1O[C@H]1[C@H](O)CC[C@@]4(O)[C@@H](C2)N(CC2CC2)CC[C@]314	–	–	2.5	> 10000	30	0.08	–	–
Oc1ccc2c(c1)[C@@]13CCCC[C@@]1(O)[C@@H](C2)N(CC1CCC1)CC3 [BUTORPHANOL]	–	2.9	–	–	–	–	–	–
CC1C2Cc3ccc(O)cc3[C@@]1(C)CCN2C[C@@H]1CCCO1 (single isomer, unassigned)	3.6	1	–	–	–	–	–	Ki (Mu-type opioid receptor [1]): 0.19 nM; Ki [3]: 0.09 nM; Ratio Ki (Cavia porcellus): 40; EC50 (Mu-type opioid receptor [10]): 2.7 nM; IC50 (Mu-type opioid receptor [12]): 17 nM
CN1CC[C@]23c4c5ccc(C(N)=O)c4O[C@H]2[C@@H](O)C=C[C@H]3[C@H]1C5	1900	–	–	–	–	–	–	Ki (Mu-type opioid receptor [1]): 34 nM; Ki [3]: 2000 nM; Ratio Ki (Cavia porcellus): 1
C=CCN1CC[C@]23c4c5ccc(C(N)=O)c4O[C@@H]2[C@@H](O)C=C[C@H]3[C@H]1C5	–	–	18	> 10000	100	0.2	–	–
CC1C2Cc3ccc(C(N)=O)cc3C1(C)CCN2CC1CC1 (stereo not drawn)	–	–	–	5.2	–	–	–	–
CC1C2C(=O)c3ccc(C(N)=O)cc3C1(C)CCN2CC1CC1 (stereo not drawn)	20	9.6	–	–	–	–	–	Ki (Mu-type opioid receptor [1]): 1.4 nM
C[C@H]1[C@@H]2Cc3ccc(O)cc3[C@]1(C)CCN2C [METAZOCINE]	–	120	3.8	140	9.9	0.4	14	EC50 (Mu-type opioid receptor [10]): 40 nM
CN(C)C[C@H]1CCCC[C@]1(O)c1cccc(O)c1 (relative stereo) [O-DESMETHYL TRAMADOL]	–	–	–	2900	450	–	–	–
COc1cccc(C2(O)CCCCC2CN(C)C)c1 (stereo not drawn) [TRAMADOL]	–	–	–	9.4	14	–	–	–
